Reference: ChEMBL document CHEMBL3588850, “Multivalent Amino Sugars to Recognize Different TAR RNA Conformations” (Medchemcomm, 2014)

Legend:
[1] = target: Nucleic Acid; assay: Binding affinity to wild type HIV1 TAR RNA at pH 6.8 by ethidium bromide displacement assay; type: nucleic-acid assay, Human immunodeficiency virus 1
Procedure, shortened: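 TAR RNA (200 nM/strand) and EtBr (5 μM) in 100 mM KCl, 10 mM SC, 0.5 mM EDTA, pH 6.8, titrated with ligand aliquots (at most 4% v/v). Fluorescence excited at 545 nm and read at 610 nm. IC50 is the ligand concentration that displaces 50% of EtBr, taken from a sigmoidal fit of fraction displaced versus log ligand concentration.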

[2] = system: Nucleic Acid; assay: Binding affinity to wild type HIV1 TAR RNA assessed as association constant at pH 6.8 by ethidium bromide displacement assay based Scatchard analysis method; type: nucleic-acid assay; conditions: Human immunodeficiency virus 1
Procedure, shortened: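 Ethidium bromide displacement: 5 μM EtBr with TAR RNA at 200 nM/strand (under 20% of EtBr bound) in 100 mM KCl, 10 mM SC, 0.5 mM EDTA, pH 6.8. Ligand added in concentrated aliquots, at most 4% v/v. Excitation 545 nm, emission 580–660 nm, intensity at 610 nm. Association constant obtained by Scatchard analysis of the titration data.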

[3] = system: Human immunodeficiency virus 1; assay: Induction of thermal stability changes in HIV1 TAR RNA U3 bulge mutant assessed as change in melting temperature using 2 molar equivalents of compound pre-incubated for 4 hrs at pH 6.8 at 4 degC before test by UV thermal denaturation assay
Procedure, shortened: (§1)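 TAR RNA mutants at 1 μM/strand mixed with 1 or 2 molar equivalents of ligand in 100 mM KCl, 10 mM SC, 0.5 mM EDTA, pH 6.8, then held 4 h at 4 °C. Absorbance at 260 nm in 1 cm cuvettes, 15–100 °C, heating 0.3 °C/min. Tm taken from first-derivative plots and compared with the no-ligand sample.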

[4] = system: Human immunodeficiency virus 1; assay: Induction of thermal stability changes in wild type HIV1 TAR RNA assessed as change in melting temperature using 1 molar equivalents of compound pre-incubated for 4 hrs at pH 6.8 at 4 degC before test by UV thermal denaturation assay
[5] = system: Nucleic Acid; assay: Binding affinity to HIV1 TAR RNA bulgeless mutant assessed as association constant at pH 6.8 by ethidium bromide displacement assay based Scatchard analysis method; type: nucleic-acid assay; conditions: Human immunodeficiency virus 1
Procedure, shortened: (§2)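 Synthetic 2′-ACE-protected TAR RNA, deprotected, heated 98 °C 5 min, then ice-cooled 15 min. TAR RNA at 200 nM/strand with ethidium bromide 5 μM in 100 mM KCl, 10 mM SC, 0.5 mM EDTA, pH 6.8. Ligand added stepwise, ≤4% v/v. Excitation 545 nm, emission 580–660 nm, intensity at 610 nm normalized. IC50 from sigmoidal fit of fraction EtBr displaced vs log ligand; association constants from Scatchard analysis.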

[6] = system: Nucleic Acid; assay: Binding affinity to HIV1 TAR RNA bulgeless tetraloop mutant assessed as association constant at pH 6.8 by ethidium bromide displacement assay based Scatchard analysis method; type: nucleic-acid assay; conditions: Human immunodeficiency virus 1; procedure, shortened: as §2
[7] = system: Human immunodeficiency virus 1; assay: Induction of thermal stability changes in HIV1 TAR RNA bulgeless mutant assessed as change in melting temperature using 1 molar equivalents of compound pre-incubated for 4 hrs at pH 6.8 at 4 degC before test by UV thermal denaturation assay; procedure, shortened: as §1
[8] = target: Nucleic Acid; assay: Binding affinity to HIV1 TAR RNA bulgeless mutant at pH 6.8 by ethidium bromide displacement assay; type: nucleic-acid assay, Human immunodeficiency virus 1; procedure, shortened: as §2
[9] = target: Nucleic Acid; assay: Binding affinity to HIV1 TAR RNA bulgeless tetraloop mutant at pH 6.8 by ethidium bromide displacement assay; type: nucleic-acid assay, Human immunodeficiency virus 1; procedure, shortened: as §2
[10] = system: Human immunodeficiency virus 1; assay: Induction of thermal stability changes in HIV1 TAR RNA bulgeless tetraloop mutant assessed as change in melting temperature using 1 molar equivalents of compound pre-incubated for 4 hrs at pH 6.8 at 4 degC before test by UV thermal denaturation assay; procedure, shortened: as §1
[11] = system: Human immunodeficiency virus 1; assay: Induction of thermal stability changes in HIV1 TAR RNA tetraloop mutant assessed as change in melting temperature using 1 molar equivalents of compound pre-incubated for 4 hrs at pH 6.8 at 4 degC before test by UV thermal denaturation assay; procedure, shortened: as §1
[12] = system: Human immunodeficiency virus 1; assay: Induction of thermal stability changes in HIV1 TAR RNA tetraloop mutant assessed as change in melting temperature using 2 molar equivalents of compound pre-incubated for 4 hrs at pH 6.8 at 4 degC before test by UV thermal denaturation assay; procedure, shortened: as §1
[13] = system: Human immunodeficiency virus 1; assay: Induction of thermal stability changes in HIV1 TAR RNA U3 bulge mutant assessed as change in melting temperature using 1 molar equivalents of compound pre-incubated for 4 hrs at pH 6.8 at 4 degC before test by UV thermal denaturation assay; procedure, shortened: as §1
[14] = target: Nucleic Acid; assay: Binding affinity to HIV1 TAR RNA tetraloop mutant at pH 6.8 by ethidium bromide displacement assay; type: nucleic-acid assay, Human immunodeficiency virus 1; procedure, shortened: as §2
[15] = system: Human immunodeficiency virus 1; assay: Induction of thermal stability changes in wild type HIV1 TAR RNA assessed as change in melting temperature using 2 molar equivalents of compound pre-incubated for 4 hrs at pH 6.8 at 4 degC before test by UV thermal denaturation assay
[16] = system: Nucleic Acid; assay: Binding affinity to HIV1 TAR RNA U3 bulge mutant at assessed as association constant at pH 6.8 by ethidium bromide displacement assay based Scatchard analysis method; type: nucleic-acid assay; conditions: Human immunodeficiency virus 1; procedure, shortened: as §2
[17] = system: Nucleic Acid; assay: Binding affinity to HIV1 TAR RNA tetraloop mutant assessed as association constant at pH 6.8 by ethidium bromide displacement assay based Scatchard analysis method; type: nucleic-acid assay; conditions: Human immunodeficiency virus 1; procedure, shortened: as §2
[18] = target: Nucleic Acid; assay: Binding affinity to HIV1 TAR RNA U3 bulge mutant at pH 6.8 by ethidium bromide displacement assay; type: nucleic-acid assay, Human immunodeficiency virus 1; procedure, shortened: as §2

NC[C@@H]1O[C@H](O[C@H]2[C@@H](O)[C@H](O[C@@H]3[C@@H](O)[C@H](N)C[C@H](N)[C@H]3O[C@H]3O[C@H](CN)[C@@H](O)[C@H](O)[C@H]3N)O[C@@H]2Cn2cc(-c3ccc(-c4cn(C[C@H]5O[C@@H](O[C@@H]6[C@@H](O)[C@H](N)C[C@H](N)[C@H]6O[C@H]6O[C@H](CN)[C@@H](O)[C@H](O)[C@H]6N)[C@H](O)[C@@H]5O[C@H]5O[C@@H](CN)[C@@H](O)[C@H](O)[C@H]5N)nn4)cc3)nn2)[C@H](N)[C@@H](O)[C@@H]1O
IC50 [1]: 150 nM
K [2]: 1.5 ×10⁸ /M

NC[C@@H]1O[C@H](O[C@H]2[C@@H](O)[C@H](O[C@@H]3[C@@H](O)[C@H](N)C[C@H](N)[C@H]3O[C@H]3O[C@H](CN)[C@@H](O)[C@H](O)[C@H]3N)O[C@@H]2CO)[C@H](N)[C@@H](O)[C@@H]1O [FRAMYCETIN]
ΔTm [3]: 1 °C
ΔTm [4]: 0.2 °C
K [5]: 3 ×10⁷ /M
K [6]: 1.6 ×10⁷ /M
ΔTm [7]: 1 °C
IC50 [8]: 150 nM
IC50 [9]: 192 nM
ΔTm [10]: 0 °C
IC50 [1]: 378 nM
ΔTm [11]: 1 °C
ΔTm [12]: 1 °C
ΔTm [13]: 0 °C
IC50 [14]: 684 nM
ΔTm [15]: 0.5 °C

NC[C@@H]1O[C@H](O[C@H]2[C@@H](O)[C@H](O[C@@H]3[C@@H](O)[C@H](N)C[C@H](N)[C@H]3O[C@H]3O[C@H](CN)[C@@H](O)[C@H](O)[C@H]3N)O[C@@H]2Cn2cc(CCCc3cn(C[C@H]4O[C@@H](O[C@@H]5[C@@H](O)[C@H](N)C[C@H](N)[C@H]5O[C@H]5O[C@H](CN)[C@@H](O)[C@H](O)[C@H]5N)[C@H](O)[C@@H]4O[C@H]4O[C@@H](CN)[C@@H](O)[C@H](O)[C@H]4N)nn3)nn2)[C@H](N)[C@@H](O)[C@@H]1O
K [16]: 6.9 ×10⁶ /M
K [5]: 8.9 ×10⁷ /M
K [6]: 7.5 ×10⁷ /M
K [17]: 1.4 ×10⁷ /M
IC50 [8]: 134 nM
IC50 [9]: 146 nM
IC50 [1]: 118 nM
IC50 [18]: 224 nM
IC50 [14]: 190 nM
K [2]: 7.1 ×10⁷ /M

NC[C@@H]1O[C@H](O[C@H]2[C@@H](O)[C@H](O[C@@H]3[C@@H](O)[C@H](N)C[C@H](N)[C@H]3O[C@H]3O[C@H](CN)[C@@H](O)[C@H](O)[C@H]3N)O[C@@H]2Cn2cc(CCCCCCc3cn(C[C@H]4O[C@@H](O[C@@H]5[C@@H](O)[C@H](N)C[C@H](N)[C@H]5O[C@H]5O[C@H](CN)[C@@H](O)[C@H](O)[C@H]5N)[C@H](O)[C@@H]4O[C@H]4O[C@@H](CN)[C@@H](O)[C@H](O)[C@H]4N)nn3)nn2)[C@H](N)[C@@H](O)[C@@H]1O
K [16]: 3.8 ×10⁶ /M
K [5]: 6.3 ×10⁷ /M
K [6]: 5.9 ×10⁷ /M
K [17]: 5 ×10⁶ /M
IC50 [8]: 146 nM
IC50 [9]: 150 nM
IC50 [1]: 126 nM
IC50 [18]: 256 nM
IC50 [14]: 214 nM
K [2]: 6.6 ×10⁷ /M

NC[C@@H]1O[C@H](O[C@H]2[C@@H](O)[C@H](O[C@@H]3[C@@H](O)[C@H](N)C[C@H](N)[C@H]3O[C@H]3O[C@H](CN)[C@@H](O)[C@H](O)[C@H]3N)O[C@@H]2Cn2cc(CCCCc3cn(C[C@H]4O[C@@H](O[C@@H]5[C@@H](O)[C@H](N)C[C@H](N)[C@H]5O[C@H]5O[C@H](CN)[C@@H](O)[C@H](O)[C@H]5N)[C@H](O)[C@@H]4O[C@H]4O[C@@H](CN)[C@@H](O)[C@H](O)[C@H]4N)nn3)nn2)[C@H](N)[C@@H](O)[C@@H]1O
K [16]: 2.1 ×10⁶ /M
K [5]: 2.2 ×10⁷ /M
K [6]: 1.2 ×10⁷ /M
IC50 [8]: 160 nM
IC50 [9]: 216 nM
IC50 [1]: 144 nM
IC50 [18]: 278 nM
IC50 [14]: 278 nM
K [2]: 2.6 ×10⁷ /M
